Results published in ChEMBL document CHEMBL1150325, “Synthesis of methyl 5-S-alkyl-5-thio-D-arabinofuranosides and evaluation of their antimycobacterial activity” (2008).
In brackets after ≈: the same amount, converted by molar mass. Activity calls are given as the source filed them. No cut-off for these calls is given here.

Tests used:
Bacillus subtilis = experiment: Antibacterial activity against Bacillus subtilis ATCC 6633 after 36 hrs visualized by MTT staining by broth macrodilution assay; assay type: functional; details: ATCC 6633, 36 h
Summary of the method: (§1)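 Broth macrodilution adapted from NCCLS. E. coli and B. subtilis grown in Mueller-Hinton broth; M. smegmatis in Middlebrook 7H9 with 0.2% glycerol and ADC enrichment. Inocula were set to a 0.5 McFarland standard, giving a final density of 5.0 · 10⁵ cfu/mL. Incubated at 37 °C for 36 h and the MIC recorded.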

[1] = tested on: Mycolicibacterium smegmatis; experiment: Antibacterial activity against Mycobacterium smegmatis ATCC 14468 assessed as inhibition zone diameter at 20 mg/mL after 24 hrs by Kirby-Bauer disk diffusion assay; assay type: functional; details: for zone of inhibition at 20000 µg/mL: ATCC 14468, 24 h, read-out: IZ
Summary of the method: (§2)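 Disk diffusion adapted from NCCLS. M. smegmatis was pre-grown about 24 h in 7H9 with 0.2% glycerol and ADC at 37.5 °C and 160 rpm, to OD₆₀₀ 0.27. It was swabbed onto Lennox or 7H10 agar with 0.5% glycerol and OADC. DMSO solutions (20 or 10 mg/mL) or control went onto 6 mm paper disks. Plates were incubated at 37 °C for 24 h, rechecked at day 6, and zone diameters measured in mm by ruler.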

[2] = tested on: Mycolicibacterium smegmatis; experiment: Antibacterial activity against Mycobacterium smegmatis ATCC 14468 assessed as inhibition zone diameter at 10 mg/mL after 24 hrs by Kirby-Bauer disk diffusion assay; assay type: functional; details: for zone of inhibition at 10000 µg/mL: ATCC 14468, 24 h, read-out: IZ; summary of the method: as §2
Escherichia coli = experiment: Antibacterial activity against Escherichia coli ATCC 23722 after 36 hrs visualized by MTT staining by broth macrodilution assay; assay type: functional; details: ATCC 23722, 36 h; summary of the method: as §1
[3] = tested on: Mycolicibacterium smegmatis; experiment: Antibacterial activity against Mycobacterium smegmatis ATCC 14468 after 36 hrs visualized by MTT staining by broth macrodilution assay; assay type: functional; details: ATCC 14468, 36 h; summary of the method: as §1
[4] = target: Diacylglycerol acyltransferase/mycolyltransferase Ag85C (Mycobacterium tuberculosis) (UniProt P9WQN9); experiment: Inhibition of mycolyltransferase activity of Mycobacterium tuberculosis antigen 85C by UV-visible absorption spectroscopy
Diacylglycerol acyltransferase/mycolyltransferase Ag85C (Mycobacterium tuberculosis), sequence (P9WQN9 whole entry): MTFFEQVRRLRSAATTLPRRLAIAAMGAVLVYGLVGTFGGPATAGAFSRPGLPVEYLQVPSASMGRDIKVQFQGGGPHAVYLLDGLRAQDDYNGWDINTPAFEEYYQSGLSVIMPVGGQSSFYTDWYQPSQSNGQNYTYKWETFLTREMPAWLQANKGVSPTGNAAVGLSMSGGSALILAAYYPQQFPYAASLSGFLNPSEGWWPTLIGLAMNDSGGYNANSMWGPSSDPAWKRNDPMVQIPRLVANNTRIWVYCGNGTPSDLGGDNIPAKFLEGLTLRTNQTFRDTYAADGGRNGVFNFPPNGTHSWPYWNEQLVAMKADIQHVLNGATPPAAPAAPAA
Summary of the method: (§3)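 Purified ag85C (M. tuberculosis) in 10 mM Tris–HCl pH 7.5, 2 mM EDTA, 1 mM DTT, added to start the reaction. The mix holds sodium phosphate buffer, β-glucosidase, dextrose and the glucose-based p-nitrophenyl substrate analogue (stock 0.1–2.5 mM, in 10% v/v DMSO); test compound is added in DMSO. The coupled release of p-nitrophenolate is read at 405 nm every 20 s for 1 h, and activity is compared by the slopes.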

[5] = target: Diacylglycerol acyltransferase/mycolyltransferase Ag85C (Mycobacterium tuberculosis) (UniProt P9WQN9); experiment: Inhibition of mycolyltransferase activity of Mycobacterium tuberculosis antigen 85C at 1 to 20 mM by UV-visible absorption spectroscopy; summary of the method: as §3

For `CCCCSC[C@H]1O[C@H](OC)[C@@H](O)[C@@H]1O`, which MIC (Bacillus subtilis) is on record?
The MIC was > 1020 µg/mL.

What about the Activity [1] of the same compound?
Its Activity is “inactive”.

And the Activity [2]?
The Activity was “inactive”.

And the MIC (Escherichia coli)?
The MIC was > 1020 µg/mL.

And the MIC [3]?
Its MIC is > 1020 µg/mL.

What does the source list for `CCCCCCSC[C@H]1O[C@@H](OC)[C@@H](O)[C@@H]1O`?
MIC (Bacillus subtilis): > 1020 µg/mL; Activity [1]: inactive; Activity [2]: inactive; Activity [4]: Active; MIC (Escherichia coli): > 1020 µg/mL; MIC [3]: 1020 µg/mL (≈ 3.87 mM)

For `CCCCCCCCSC[C@H]1O[C@@H](OC)[C@@H](O)[C@@H]1O`, which MIC (Bacillus subtilis) is on record?
Its MIC is 512 µg/mL (≈ 1.75 mM).

And the zone of inhibition at 20000 µg/mL [1]?
Its zone of inhibition at 20000 µg/mL is 13.5 mm.

And the zone of inhibition at 10000 µg/mL [2]?
The zone of inhibition at 10000 µg/mL was 7.5 mm.

What about the Activity [4] of the same compound?
Its Activity is “Active”.

What about the MIC (Escherichia coli) of the same compound?
The MIC was > 1020 µg/mL.

What about the MIC [3] of the same compound?
The MIC was 512 µg/mL (≈ 1.75 mM).

With `NNC(=O)c1ccncc1` [ISONIAZID] as the compound, how does the MIC [3] read?
Its MIC is 2 µg/mL (≈ 0.0146 mM).

What does the source list for `CCCCSC[C@H]1O[C@@H](OC)[C@@H](O)[C@@H]1O`?
MIC (Bacillus subtilis): > 1020 µg/mL; Activity [1]: inactive; Activity [2]: inactive; Activity [5]: inactive; MIC (Escherichia coli): > 1020 µg/mL; MIC [3]: > 1020 µg/mL

With `CCCCCCCCSC[C@H]1O[C@H](OC)[C@@H](O)[C@@H]1O` as the compound, how does the MIC (Bacillus subtilis) read?
Its MIC is 128 µg/mL (≈ 0.438 mM).

And the zone of inhibition at 20000 µg/mL [1]?
The zone of inhibition at 20000 µg/mL was 17.5 mm.

And the zone of inhibition at 10000 µg/mL [2]?
Its zone of inhibition at 10000 µg/mL is 14.5 mm.

What about the Activity [4] of the same compound?
The Activity was “Active”.

And the MIC (Escherichia coli)?
The MIC was > 1020 µg/mL.

And the MIC [3]?
The MIC was 256 µg/mL (≈ 0.875 mM).

Which MIC (Bacillus subtilis) does the source give for `CCCCCCSC[C@H]1O[C@H](OC)[C@@H](O)[C@@H]1O` here?
Its MIC is > 1020 µg/mL.

And the Activity [1]?
The Activity was “inactive”.

What about the Activity [2] of the same compound?
Its Activity is “inactive”.

What about the Activity [4] of the same compound?
Its Activity is “Active”.

And the MIC (Escherichia coli)?
Its MIC is > 1020 µg/mL.

And the MIC [3]?
The MIC was 1020 µg/mL (≈ 3.87 mM).
